# ChEMBL document CHEMBL1255470, “Effect of ceftaroline on normal human intestinal microflora” (Antimicrob Agents Chemother, 2010)
# The source made the active and inactive calls. No cut-off for these calls is given here.
# Assays:
# Clostridium septicum = test: Antibacterial activity against Clostridium septicum by broth microdilution method; type: functional
# Clostridioides difficile [1] = test: Antibacterial activity against Clostridium difficile by broth microdilution method; type: functional
# Prevotella = test: Antibacterial activity against Prevotella by broth microdilution method; type: functional
# Homo sapiens [2] = test: Toxicity against healthy human assessed as occurrence of urinary infection at […], iv administered every 12 hrs for 7 days measured on day 9; type: organism-based, Urine; design: route intravenous; conditions: in vivo
# Enterococcus = test: Antibacterial activity against Enterococcus in healthy human intestine at […], iv administered every 12 hrs for 7 days measured on day 21; type: functional, organism-based
# How it was run: (§1)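 Twelve healthy adults (6 male, 6 female, 20–41 y) received 600 mg by i.v. infusion over 60 min q12h, 13 doses over 7 days. Feces were collected on days −1, 2, 5, 7, 9, 14 and 21 (first specimen of the day) and frozen at −70°C. Samples were suspended in prereduced peptone yeast extract and 10-fold diluted onto nonselective and selective agars. Aerobic plates were incubated 24 h and anaerobic jars 48 h, both at 37°C. Counts were expressed as log CFU/g, with a detection limit of 10^2, and compared by Wilcoxon signed-rank test.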
# Candida albicans = test: Antifungal activity against Candida albicans in healthy human intestine at […], iv administered every 12 hrs for 7 days measured on day 21; type: functional, organism-based; how it was run: as §1
# Escherichia coli [3] = test: Antibacterial activity against Escherichia coli in healthy human intestine assessed as log reduction in bacterial count per gram of feces at […], iv administered every 12 hrs for 7 days measured on day 7; type: functional; how it was run: as §1
# Escherichia coli [4] = test: Antibacterial activity against Escherichia coli in healthy human intestine assessed as log reduction in bacterial count per gram of feces at […], iv administered every 12 hrs for 7 days measured on day 9; type: functional; how it was run: as §1
# Escherichia coli [5] = test: Antibacterial activity against Escherichia coli in healthy human intestine assessed as decrease in bacterial count at […], iv administered every 12 hrs for 7 days measured on day 14; type: functional, organism-based; how it was run: as §1
# Enterobacteriaceae = test: Antibacterial activity against Enterobacteriaceae in healthy human intestine assessed as decrease in bacterial count at […], iv administered every 12 hrs for 7 days measured on day 14; type: functional, organism-based; how it was run: as §1
# Bifidobacterium = test: Antibacterial activity against Bifidobacterium in healthy human intestine assessed as log reduction in bacterial count per gram of feces at […], iv administered every 12 hrs for 7 days measured on day 7; type: functional; how it was run: as §1
# Lactobacillus = test: Antibacterial activity against Lactobacillus in healthy human intestine assessed as log reduction in bacterial count per gram of feces at […], iv administered every 12 hrs for 7 days measured on day 7; type: functional; how it was run: as §1
# Clostridium = test: Antibacterial activity against Clostridium in healthy human intestine assessed as decrease in bacterial count at […], iv administered every 12 hrs for 7 days measured on day 7; type: functional, organism-based; how it was run: as §1
# Bacteroides sp. = test: Antibacterial activity against Bacteroides sp. in healthy human intestine assessed as decrease in bacterial count at […], iv administered every 12 hrs for 7 days measured on day 21; type: functional, organism-based; how it was run: as §1
# Homo sapiens [6] = test: Toxicity against healthy human assessed as effect on ECG parameters at […], iv administered every 12 hrs for 7 days measured on day 9; type: organism-based; design: route intravenous; conditions: in vivo
# Bacteroides fragilis [7] = test: Antibacterial activity against Bacteroides fragilis ATCC 25285 after 48 hrs by CLSI method; type: functional; conditions: NCTC 9343, 48 h
# How it was run: (§2)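 Agar dilution MIC per CLSI anaerobe guidance, with 10^5 CFU per spot inoculum and 48 h incubation. The reference strain was run alongside new colonizing fecal isolates. MIC was taken as the lowest drug concentration giving complete growth inhibition. A provisional resistance breakpoint of 4 mg/liter was applied.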
# Clostridioides difficile [8] = test: Antibacterial activity against Clostridium difficile ATCC 700057 after 48 hrs by CLSI method; type: functional; conditions: ATCC 700057, 48 h; how it was run: as §2
# Staphylococcus aureus = test: Antibacterial activity against Staphylococcus aureus ATCC 29213 at =< 4 mg/L after 48 hrs by CLSI method; type: functional, organism-based
# Enterococcus faecalis = test: Antibacterial activity against Enterococcus faecalis ATCC 29212 at =< 4 mg/L after 48 hrs by CLSI method; type: functional, organism-based
# Escherichia coli [9] = test: Antibacterial activity against Escherichia coli ATCC 25922 at =< 4 mg/L after 48 hrs by CLSI method; type: functional, organism-based
# Bacteroides fragilis [10] = test: Antibacterial activity against Bacteroides fragilis by broth microdilution method; type: functional
# Homo sapiens [11] = test: Toxicity against healthy human assessed as effect on hematological parameters at […], iv administered every 12 hrs for 7 days measured on day 9; type: organism-based; design: route intravenous; conditions: in vivo
# Propionibacterium = test: Antibacterial activity against Propionibacterium by broth microdilution method; type: functional
# Peptostreptococcus sp. = test: Antibacterial activity against Peptostreptococcus sp. by broth microdilution method; type: functional
# Clostridium perfringens = test: Antibacterial activity against Clostridium perfringens by broth microdilution method; type: functional
smiles,measurement,setting,value
CCO/N=C(\C(=O)N[C@@H]1C(=O)N2C(C(=O)[O-])=C(Sc3nc(-c4cc[n+](C)cc4)cs3)CS[C@H]12)c1nsc(NP(=O)(O)O)n1 [CEFTAROLINE FOSAMIL],MIC90,Clostridium septicum,4 µg/mL
same,MIC90,Clostridioides difficile [1],4 µg/mL
same,MIC90,Prevotella,> 32 µg/mL
same,Activity,Homo sapiens [2],Non-toxic
same,Activity,Enterococcus,inactive
same,Activity,Candida albicans,inactive
same,log10cfu,Escherichia coli [3],2
same,log10cfu,Escherichia coli [4],1.5
same,inhibition,Escherichia coli [5],Active
same,inhibition,Enterobacteriaceae,inactive
same,log10cfu,Bifidobacterium,2.1
same,log10cfu,Lactobacillus,1.7
same,inhibition,Clostridium,inactive
same,inhibition,Bacteroides sp.,inactive
same,Activity,Homo sapiens [6],Non-toxic
same,MIC,Bacteroides fragilis [7],≥ 64 µg/mL
same,MIC,Clostridioides difficile [8],4 µg/mL
same,Activity,Staphylococcus aureus,Active
same,Activity,Enterococcus faecalis,Active
same,Activity,Escherichia coli [9],Active
same,MIC90,Bacteroides fragilis [10],> 32 µg/mL
same,Activity,Homo sapiens [11],Non-toxic
same,MIC90,Propionibacterium,4 µg/mL
same,MIC90,Peptostreptococcus sp.,4 µg/mL
same,MIC90,Clostridium perfringens,4 µg/mL
